Shown are actives, neighbours in structure and some others; about 1.9% of the full set was active somewhere.
FGF22 binding – binders of human FGF22 protein, primary screen, FGF22 synaptogenesis inhibitor project, biophysical, thermal shift, single point; Fibroblast growth factor 22 (Homo sapiens), Q9HCT0; actives 1.5% (n = 340,000); activity (Tm shift, normalised), % at 9.99 µM; recombinant FGF22 thermal shift, SYPRO orange fluorescence; percent of sucrose octasulfate shift, DMSO zero;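 active = mean Tm shift, scaled 0 neutral to 100 positive control, at about 1.3% or above, every replicate too, limit read from the data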
Target sequence (Q9HCT0 whole entry, looked up): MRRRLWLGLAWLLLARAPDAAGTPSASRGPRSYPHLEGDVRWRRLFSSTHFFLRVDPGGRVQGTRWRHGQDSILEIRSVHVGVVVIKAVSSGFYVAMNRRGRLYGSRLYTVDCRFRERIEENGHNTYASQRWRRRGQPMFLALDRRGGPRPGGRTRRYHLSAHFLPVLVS
Efflux pump mplx – inhibitors of Candida efflux pumps in yeast, primary screen, S. cerevisiae, Nile Red, multiplex; S. cerevisiae Candida pump triplex; inhibition, % at 10 µM; actives 0.44% (n = 330,000);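 active = plate passing quality check with inhibition over a set limit, or well fluorescence over plate mean plus 4 SD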;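 note: Nile Red retained in pooled yeast measured as flow cytometry median fluorescence; 0% = buffer negative control and 100% = Enniatin B positive control; higher means more Nile Red kept so more efflux inhibition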
ASAP1 GAP inh – inhibitors of human ASAP1 ArfGAP activity, primary screen, biochemical, fluorescence polarization; actives 0.19% (n = 360,000); Arf-GAP with SH3 domain, ANK repeat and PH domain-containing protein 1 (Homo sapiens), …; ASAP1-stimulated ARF1 GTP hydrolysis, GDP FP detection; inhibition, % at 16.5 µM; in the data active = inhibition above about 25%;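 note: 0% = vehicle with enzyme and substrate and 100% = no enzyme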
ARFGAP1 inh – inhibitors of rat ARFGAP1 GAP activity, primary screen, biochemical, fluorescence polarization, GDP tracer; ADP-ribosylation factor GTPase-activating protein 1 (Rattus norvegicus), Q62848; Arfgap1-stimulated ARF1 GTP hydrolysis, GDP FP detection; inhibition, % at 16.5 µM; actives 0.26% (n = 360,000);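 active = inhibition above a per-plate limit, mean inhibition of low control wells plus 3 SD, cut at about 25% in these data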;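 note: 0% = DMSO wells with enzyme and 100% = wells lacking Arfgap1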
Target sequence (Q62848 1-136 limits assumed): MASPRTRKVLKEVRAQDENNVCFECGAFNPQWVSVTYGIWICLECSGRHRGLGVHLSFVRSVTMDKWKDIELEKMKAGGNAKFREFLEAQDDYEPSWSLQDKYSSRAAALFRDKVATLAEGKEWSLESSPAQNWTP
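Assay system: Rat Arfgap1 GAP domain (His6, aa 1-136), purified enzyme | Buffer or medium: HEPES 25 mM pH 7.5, NaCl 150 mM, MgCl2, DTT | Schedule: GTP hydrolysis reaction 2 h at 25 °C | Signal: FP of antibody-bound GDP Alexa 633 tracer, ex 620/em 688 nm | Measure: Percent inhibition of Arfgap1-stimulated GTP hydrolysis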
Rtt109 Vps75 – inhibitors of C. albicans Rtt109/Vps75 HAT, primary screen, biochemical, ThioGlo CoA-SH fluorescence, plate reader; AID 540336, 2011; actives 0.16% (n = 330,000); purified Rtt109/Vps75, 4 h; Histone acetyltransferase RTT109 (Candida albicans (strain SC5314 / ATCC MYA-2876)), …; inhibition, % at 34.9 µM;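 active = inhibition of at least 50% in every replicate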
Target sequence (Q5AAJ8 whole entry, looked up): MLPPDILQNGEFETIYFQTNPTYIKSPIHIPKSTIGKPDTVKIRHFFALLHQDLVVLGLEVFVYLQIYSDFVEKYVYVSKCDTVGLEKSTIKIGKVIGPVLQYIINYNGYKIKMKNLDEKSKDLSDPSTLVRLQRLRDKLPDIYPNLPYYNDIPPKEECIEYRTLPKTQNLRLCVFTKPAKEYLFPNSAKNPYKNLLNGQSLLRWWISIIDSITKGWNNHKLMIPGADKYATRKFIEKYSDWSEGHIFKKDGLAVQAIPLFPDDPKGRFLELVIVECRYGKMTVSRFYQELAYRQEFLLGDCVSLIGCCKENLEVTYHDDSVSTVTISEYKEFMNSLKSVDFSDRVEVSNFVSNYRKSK
An asterisk follows results filed as active; . = not tested or not shown.

SMILES | FGF22 binding | Efflux pump mplx | ASAP1 GAP inh | ARFGAP1 inh | Rtt109 Vps75
CC(C)c1ccc(Nc2nc(N3CCOCC3)nc(N3CCOCC3)n2)cc1 | 1.6* | . | 1.9 | -5.7 | .
CC(=O)N1CCc2cc(N=NC3=C(O)CC(C)(C)CC3=O)ccc21 | 43.0* | 0.0 | -5.8 | -3.4 | 27.7
CCOc1ccc(Cl)cc1CNCCCSc1nc(C)cc(C)n1 | -0.2 | 0.1 | -7.3 | 3.8 | 3.0
O=C(N/N=C/c1ccc[nH]1)c1ccccc1OCc1ccccc1Cl | 43.2* | -0.1 | 2.8 | 3.7 | -7.2
Nc1ccc(C(=O)N2CCN(S(=O)(=O)/C=C/c3ccccc3)CC2)cc1[N+](=O)[O-] | -0.1 | 0.1 | -7.8 | 7.1 | 2.2
COCC#Cc1ccc([C@H]2[C@H](CO)N3CCCCN(Cc4cccnc4)C[C@@H]23)cc1 | 0.0 | . | . | . | .
O=C(NCc1nnc(SCC(=O)N2CCc3ccccc32)o1)c1ccco1 | 43.0* | 0.4 | -1.6 | 4.2 | .
Nc1c(C(=O)c2ccccc2)oc2ccc([N+](=O)[O-])cc12 | 0.4 | 0.0 | 18.2 | -3.0 | 55.3*
CCOc1ccc(OCCn2nnc3ccccc3c2=O)cc1 | 43.8* | 0.1 | 10.7 | 3.2 | 5.1
COc1ccccc1N1CCN(C(=O)c2cc(-c3ccccc3)on2)CC1 | -0.3 | 0.0 | 3.9 | -7.7 | 12.9
C=CCNc1oc(C2CCCC2)nc1C#N | 0.0 | -0.1 | 6.0 | -1.1 | 5.6
CCOC(=O)/C=C/S(=O)(=O)c1ccc(NC(C)=O)cc1 | . | 0.0 | -1.4 | -2.9 | 123.6*
O=C(Nc1ccccc1)c1csc(-c2ccccc2)n1 | 0.1 | -0.1 | -1.6 | 11.4 | 7.9
Cc1cccc2sc(NC(=O)CN3C(=O)C4CC=CCC4C3=O)nc12 (configuration not stated) | 43.9* | 0.0 | -12.9 | -4.9 | -6.7
Cc1cc(C)n2c(NCc3ccccc3)c(CCc3ccccc3)nc2n1 | 0.0 | . | -9.2 | -3.9 | .
O=C1CCCC2=C1C(c1ccc(O)c(O)c1)Nc1ccc3ccccc3c12 (configuration not stated) | -0.1 | -0.1 | 5.0 | 6.9 | 4.2
COc1ccc(-c2n[nH]c(=S)n2-c2ccc3c(c2)OCCO3)cc1OC | 0.1 | -0.1 | -1.1 | 3.4 | 1.0
COc1cccc(C(C(=O)NC2CCCC2)N(CCC(C)C)C(=O)CCC(=O)Nc2cc(C)on2)c1 (configuration not stated) | -0.1 | 0.2 | -3.2 | 2.9 | 50.2*
C[C@H]1CN([C@@H](C)CO)C(=O)c2cccc(NS(C)(=O)=O)c2O[C@@H]1CN(C)Cc1ccncc1 | -0.3 | . | . | . | .
C/C(=N\Nc1ccc([N+](=O)[O-])cc1)c1cc2ccccc2o1 | 43.7* | 0.1 | 8.7 | 2.2 | 6.4
COCCCNc1c2c(nc3ccccc13)CCC2 | 43.8* | . | 13.1 | -3.8 | .
COc1ccc(NC(=O)NCc2ccco2)cc1OC | 43.8* | 0.0 | 13.5 | -6.5 | -1.1
Cc1ccc(/C=C/C(=O)O)cc1S(=O)(=O)NC1CCS(=O)(=O)C1 (configuration not stated) | 43.5* | -0.1 | 4.8 | -0.2 | -4.8
CC(=O)Nc1ccc(S(=O)(=O)NCCSCc2ccco2)cc1 | -0.2 | 0.1 | -3.5 | 8.0 | -7.5
Clc1ccc(-c2nnc(CNC3CC3)o2)cc1 | 43.3* | 0.0 | 7.0 | 1.1 | -3.3
SMILES | FGF22 binding | Efflux pump mplx | ASAP1 GAP inh | ARFGAP1 inh | Rtt109 Vps75
O=C(O)CC(NC(=O)C12CC3CC(CC(C3)C1)C2)c1cccc([N+](=O)[O-])c1 (configuration not stated) | 43.1* | -0.1 | -21.2 | -3.6 | -4.6
O=C(/C=C/c1ccc(N2CCCCC2)c([N+](=O)[O-])c1)c1ccc(O)cc1 | 43.1* | 0.2 | 11.1 | 8.4 | 0.9
O=[N+]([O-])c1cccc(/C=N/Nc2nc(NCc3ccccc3)nc(N3CCOCC3)n2)c1O | 43.7* | 0.4 | -1.0 | 7.5 | 14.0
COc1cc(/C=C/C(=O)NCc2nc3ccccc3[nH]2)cc(OC)c1OC | -0.1 | 0.0 | -10.5 | -4.3 | 9.7
O=C(N/N=C/c1c[nH]c2ccccc12)c1ccc(Br)cc1 | -0.1 | 0.1 | 10.2 | -2.2 | 12.6
COc1ccccc1-c1nnc(SCc2nc3ccccc3[nH]2)n1C | . | 0.0 | -4.1 | 4.0 | 20.5
Cc1cccc(NC(=O)c2cccc(NC(=O)c3ccco3)c2)c1 | 0.0 | . | 14.1 | 4.6 | -4.9
COc1cc(NC(=S)N2CCN(C(=O)c3ccco3)CC2)c(OC)cc1Cl | . | 0.0 | -11.5 | 14.1 | -8.2
CCOC(=O)C1=C(C)N=c2s/c(=C/c3ccc(OCC(=O)O)cc3)c(=O)n2C1c1cc(OC)c(OC)c(OC)c1 (configuration not stated) | -0.6 | 0.2 | -15.7 | -4.4 | 68.3*
COCCOC(=O)N1C(=O)[C@@]2(c3ccccc31)[C@H](c1ccccc1OCCO)N1[C@H](c3ccccc3)[C@H](c3ccccc3)OC(=O)[C@H]1[C@@H]2C(N)=O | 24.0* | . | . | . | .
CC(=O)c1sc2nc(CSc3nnnn3-c3ccccc3)[nH]c(=O)c2c1C | 0.2 | 0.2 | -15.7 | -13.6 | -3.0
CC1CCN(CC(=O)c2cccs2)CC1 | 43.8* | 0.0 | 9.7 | 1.6 | 11.9
C[C@H](CO)N1C[C@H](C)[C@@H](CN(C)C(=O)Nc2cccc3ccccc23)Oc2ccc(NC(=O)Cc3ccccc3)cc2CC1=O | 1.6* | . | . | . | .
COCCCC1CCN(C(=O)CCc2nnc(CCCCc3ccccc3)o2)CC1 | -0.2 | -0.1 | 8.7 | 11.3 | .
Nc1ccccc1-c1nnc(SCC(=O)Nc2ccccc2OC(F)F)[nH]c1=O | 43.3* | 0.0 | -3.3 | -1.7 | 4.7
COc1cccc(NC(=O)COC(=O)C2CCN(S(=O)(=O)c3cccs3)CC2)c1 | 43.4* | 0.0 | -13.4 | -8.5 | -16.0
O=C(C1CC1)N1CC[C@@H]2[C@H](CO)Nc3ccc(Br)cc3[C@@H]21 | 0.1 | . | . | . | .
Cc1cccc(NC(=O)NC(C)C(c2cccs2)N2CCOCC2)c1 (configuration not stated) | 0.3 | 0.0 | -1.1 | 1.6 | 2.1
COc1ccc(-c2cc(C(F)F)n3ncc(C(=O)N4CCN(C(=O)c5ccco5)CC4)c3n2)cc1 | 0.0 | 0.8* | 2.4 | 5.1 | -3.3

Source: PubChem
